In ChEMBL document CHEMBL4017491, “Phthalazino[1,2-b]quinazolinones as p53 Activators: Cell Cycle Arrest, Apoptotic Response and Bak-Bcl-xl Complex Reorganization in Bladder Cancer Cells” (J Med Chem, 2017):
Activity calls are given as the source filed them. The calls are words filed in the database; no cut-off is given here.

Assays:
[1] = test system: T-24; assay: Effect on cell cycle distribution in human T24 cells assessed as late necrotic cells at 1 uM after 1 hr by Annexin V-FITC/propidium iodide staining based FACS analysis (reference value: 1.71%); assay type: functional
[2] = test system: T-24; assay: Cell cycle arrest in human T24 cells assessed as reduction in cell size at 5 uM after 48 hrs by FACS analysis relative to control; assay type: functional; parameters: scale not given: the % may be the effect or the level left
How it was run: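 T24 cells treated for 48 h with 5 μM or DMSO, then ethanol-fixed and PI-stained. Relative cell size taken as mean forward scatter (FSC-H) by flow cytometry, compared with control.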

[3] = test system: T-24; assay: Induction of apoptosis in human T24 cells assessed as activation of caspase-3 at 10 uM by FITC-DEVD-FMK based flow cytometric analysis (reference value: 2.8%)
[4] = biological target: Cellular tumor antigen p53 (Homo sapiens) (UniProt P04637); assay: Activation of p53 in human T24 cells assessed as p53 phosphorylation after 24 hrs by Western blot analysis; assay type: cell-based
How it was run: (§1)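 T24 cells, 3 × 10^5 per well, grown to 85−95% confluence, then exposed to 0−10 μM for 24 h. Whole-cell extracts in sample buffer run on SDS-polyacrylamide gels and transferred to nitrocellulose. Blots probed with primary antibodies and AP-linked anti-rabbit IgG, detected by ECL. Blots stripped and reprobed for β-actin as loading control.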

[5] = test system: T-24; assay: Downregulation of Bak protein expression in human T24 cells at 10 uM after 24 hrs by Western blot method; assay type: functional, cell-based; how it was run: as §1
[6] = test system: J82; assay: Cell cycle arrest in human J82 cells assessed as accumulation at G1 phase at 10 uM after 48 hrs by propidium iodide staining based FACS analysis (reference value: 42.29 %); assay type: functional
How it was run: (§2)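 Cells treated with 1−10 μM for 48 h, trypsinized, and fixed in 70% ethanol. Stained with 50 μg/mL propidium iodide and phase distribution analyzed by flow cytometry. Mean ± SD from three independent measurements.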

[7] = test system: T-24; assay: Induction of apoptosis in human T24 cells assessed as activation of caspase-3 at 5 uM by FITC-DEVD-FMK based flow cytometric analysis (reference value: 2.8%)
[8] = test system: T-24; assay: Induction of apoptosis in human T24 cells assessed as live cells at 1 uM by Annexin V-FITC/propidium iodide based flow cytometric analysis (reference value: 89.5%); assay type: functional
[9] = biological target: Cellular tumor antigen p53 (Homo sapiens) (UniProt P04637); assay: Activation of p53 in human T24 cells assessed as decrease in MDM2 protein level up to 10 uM after 24 hrs by Western blot analysis; assay type: cell-based; how it was run: as §1
[10] = test system: T-24; assay: Induction of apoptosis in human T24 cells assessed as late apoptotic cells at 10 uM by Annexin V-FITC/propidium iodide based flow cytometric analysis (reference value: 0.193%); assay type: functional
[11] = test system: T-24; assay: Effect on cell cycle distribution in human T24 cells assessed as late necrotic cells at 5 uM after 1 hr by Annexin V-FITC/propidium iodide staining based FACS analysis (reference value: 1.71%); assay type: functional
[12] = test system: T-24; assay: Antitumor activity against human T24 cells xenografted in BALB/C nude mouse assessed as tumor growth inhibition at 12 mg/kg, ip administered every 2 days for 16 days relative to control; assay type: functional; details: T-24, ip, read-out: TGI
[13] = biological target: Cellular tumor antigen p53 (Homo sapiens) (UniProt P04637); assay: Activation of p53 in human T24 cells assessed as increase in p21 level up to 10 uM after 24 hrs by Western blot analysis; assay type: cell-based; how it was run: as §1
[14] = test system: T-24; assay: Induction of apoptosis in human T24 cells assessed as late apoptotic cells at 1 uM by Annexin V-FITC/propidium iodide based flow cytometric analysis (reference value: 0.193%); assay type: functional
[15] = test system: T-24; assay: Induction of apoptosis in human T24 cells assessed as early apoptotic cells at 1 uM by Annexin V-FITC/propidium iodide based flow cytometric analysis (reference value: 1.79%); assay type: functional
[16] = biological target: Cellular tumor antigen p53 (Homo sapiens) (UniProt P04637); assay: Induction of phospho-p53 accumulation in mitochondria of human T24 cells up to 10 uM after 24 hrs by Western blot method
[17] = test system: Mus musculus; assay: Effect on p53 expression in BALB/C nude mouse xenografted with human T24 cells at 6 to 12 mg/kg, ip administered every 2 days for 16 days by immunoblot analysis
[18] = test system: T-24; assay: Induction of apoptosis in human T24 cells assessed as necrotic cells at 1 uM by Annexin V-FITC/propidium iodide based flow cytometric analysis (reference value: 8.53%); assay type: functional
[19] = test system: T-24; assay: Effect on Bcl-xl protein expression in human T24 cells at 1 to 10 uM after 24 hrs by Western bot method; assay type: functional, cell-based; how it was run: as §1
[20] = test system: Mus musculus; assay: Induction of phospho-p53 expression in BALB/C nude mouse xenografted with human T24 cells at 6 to 12 mg/kg, ip administered every 2 days for 16 days by immunoblot analysis
[21] = test system: T-24; assay: Antiproliferative activity against human T24 cells harboring p53 siRNA up to 5 uM after 48 hrs by MTT assay; assay type: functional, cell-based
How it was run: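 T24 cells pre-exposed to p53-siRNA or scrambled RNA for 24 h, then treated with a concentration series for 48 h. Proliferation measured by MTT read at 490 nm, expressed as % of control absorbance.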

[22] = biological target: Cellular tumor antigen p53 (Homo sapiens) (UniProt P04637); assay: Activation of p53 in human T24 cells assessed as increase in p21 protein expression after 24 hrs by Western blot analysis; assay type: cell-based
[23] = test system: T-24; assay: Induction of apoptosis in human T24 cells assessed as early apoptotic cells at 5 uM by Annexin V-FITC/propidium iodide based flow cytometric analysis (reference value: 1.79%); assay type: functional
[24] = biological target: Cellular tumor antigen p53 (Homo sapiens) (UniProt P04637); assay: Induction of phospho-p53 accumulation in human T24 cells assessed as activation of bak at 1 to 10 uM after 48 hrs by Hoechst 33258 staining based fluorescence confocal microscopic analysis; assay type: cell-based
How it was run: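 T24 cells treated for 48 h, fixed in 4% paraformaldehyde. Immunostained with antibody to active (N-terminal) Bak and a Cy3-conjugated secondary antibody. Imaged by confocal microscopy at 400×.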

[25] = test system: Mus musculus; assay: Toxicity in BALB/C nude mouse xenografted with human HepG2 cells assessed as change in body weight at 6 mg/kg, ip administered every 2 days for 16 days; assay type: organism-based; details: in vivo
How it was run: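 HepG2-xenografted male BALB/C nude mice treated ip at 6 mg/kg every 2 days; vehicle was 5% DMSO in saline. Body weight recorded three times weekly and at the end of treatment.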

[26] = test system: T-24; assay: Induction of apoptosis in human T24 cells assessed as apoptotic inducing factor translocation from mitochondria to nucleus at 1 to 10 uM after 48 hrs by Hoechst 33258 staining based fluorescence confocal microscopic analysis; assay type: functional, cell-based
How it was run: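 T24 cells on glass slides, treated for 48 h. Fixed in 4% paraformaldehyde, permeabilised with 1% Triton X-100, nuclei stained with Hoechst 33258 (final 0.5 μg/mL). Imaged by confocal fluorescence microscopy.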

[27] = test system: T-24; assay: Induction of apoptosis in human T24 cells assessed as necrotic cells at 5 uM by Annexin V-FITC/propidium iodide based flow cytometric analysis (reference value: 8.53%); assay type: functional
[28] = test system: J82; assay: Cell cycle arrest in human J82 cells assessed as accumulation at S phase at 5 uM after 48 hrs by propidium iodide staining based FACS analysis (reference value: 46.79 %); assay type: functional; how it was run: as §2

Chain of Cellular tumor antigen p53 (Homo sapiens) (P04637 whole entry, looked up): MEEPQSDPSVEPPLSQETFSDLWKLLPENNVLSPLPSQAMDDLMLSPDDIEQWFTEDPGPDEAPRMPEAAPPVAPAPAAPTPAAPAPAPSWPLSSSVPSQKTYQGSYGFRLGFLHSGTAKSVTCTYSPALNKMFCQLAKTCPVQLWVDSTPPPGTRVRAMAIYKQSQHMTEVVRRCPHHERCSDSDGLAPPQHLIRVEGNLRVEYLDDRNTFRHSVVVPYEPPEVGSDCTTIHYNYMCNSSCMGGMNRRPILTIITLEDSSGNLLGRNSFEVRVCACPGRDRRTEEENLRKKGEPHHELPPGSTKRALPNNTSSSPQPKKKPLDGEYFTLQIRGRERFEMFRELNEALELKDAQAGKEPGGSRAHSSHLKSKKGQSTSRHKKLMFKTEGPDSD

CN(C)CCNc1nn2c(=O)c3cc(Br)ccc3nc2c2ccccc12
Activity [1]: 6.54%
Activity [2]: 87.7%
Activity [3]: 50%
Activity [4]: Dose-dependent effect
Activity [5]: Active
Activity [6]: 12.13%
Activity [7]: 17.6%
Activity [8]: 83.7%
Activity [9]: Active
Activity [10]: 40.7%
Activity [11]: 10.6%
inhibition in vivo at 12 mg/kg [12]: 54.2%
Activity [13]: Active
Activity [14]: 5.29%
Activity [15]: 4.22%
Activity [16]: Active
Activity [17]: inactive
Activity [18]: 6.77%
Activity [19]: inactive
Activity [20]: Active
Activity [21]: inactive
Activity [22]: Dose-dependent effect
Activity [23]: 26.4%
Activity [24]: Active
Activity [25]: Non-Toxic
Activity [26]: Active
Activity [27]: 0.661%
Activity [28]: 44.01%
